# From ChEMBL document CHEMBL3400019, “Pheophorbide-a conjugates with cancer-targeting moieties for targeted photodynamic cancer therapy” (Bioorg Med Chem, 2015)
# Active and inactive are the calls of the source. The calls are words filed in the database; no cut-off is given here. Residues, ends and D or L forms follow the SMILES beside them.
# Key:
# A549 [1] = assay: Cellular uptake in alphaVbeta3-negative human A549 cells at 2 uM after 1 hr by confocal microscopy; assay type: ADME, cell-based; conditions: a549, 1 h
# Procedure, shortened: (§1)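 Cells plated on slide dishes overnight (A549 in DMEM, others in RPMI 1640, 10% FBS, 37 °C, 5% CO2); conjugate added to medium at 2 µM, incubated (time per line), washed three times with PBS, imaged by confocal microscopy; excitation 440 nm, emission 655–755 nm.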
# A549 [2] = assay: Phototoxicity against alphaVbeta3-negative human A549 cells at 0.1 to 2 uM incubated for 2 hrs followed by 1.25 J/cm'2 light irradiation from red light emitting diode for 24 hrs by MTT assay; assay type: functional, cell-based
# Procedure, shortened: (§2)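 Cells seeded at 1 × 10^5 cells/mL overnight, PBS-washed, incubated 2 h in serum-free medium with photosensitizer (from 1 mM DMSO stock); medium removed, irradiated 1.25 J/cm2 red LED (613–645 nm). After 24 h, MTT (5 mg/mL stock) 3 h at 37 °C, formazan dissolved in 0.04 M HCl/isopropanol, OD 570 nm; background-subtracted, % of control; mean ± SD, three experiments.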
# [3] = Cellular uptake in human U87MG cells overexpressing alphaVbeta3 at 2 uM after 1 hr by confocal microscopy; assay type: ADME, cell-based; conditions: u-87mg atcc; procedure, shortened: as §1
# U-87MG ATCC = assay: Phototoxicity against human U87MG cells overexpressing alphaVbeta3 at 0.1 to 2 uM incubated for 2 hrs followed by 1.25 J/cm'2 light irradiation from red light emitting diode for 24 hrs by MTT assay; assay type: functional, cell-based; procedure, shortened: as §2
# A549 [4] = assay: Induction of apoptosis in alphaVbeta6-negative human A549 cells assessed as decrease in cell density at 1 uM incubated for 1 hr prior to 1.25 J/cm'2 light irradiation from red light emitting diode measured after 24 hrs by DAPI staining-based conventional fluorescence microscopy relative to control; assay type: functional
# FaDu [5] = assay: Induction of apoptosis in human FADU cells overexpressing alphaVbeta6 assessed as cellular shrinkage at 1 uM incubated for 1 hr prior to 1.25 J/cm'2 light irradiation from red light emitting diode measured after 24 hrs by DAPI staining-based conventional fluorescence microscopy relative to control; assay type: functional, cell-based
# FaDu [6] = assay: Induction of apoptosis in human FADU cells overexpressing alphaVbeta6 assessed as decrease in procaspase-3 expression at 0.1 to 1 uM incubated for 1 hr prior to 1.25 J/cm'2 light irradiation from red light emitting diode measured after 24 hrs by Western blotting analysis relative to control
# FaDu [7] = assay: Induction of apoptosis in human FADU cells overexpressing alphaVbeta6 assessed as increase in Bax expression at 0.1 to 1 uM incubated for 1 hr prior to 1.25 J/cm'2 light irradiation from red light emitting diode measured after 24 hrs by Western blotting analysis relative to control; assay type: functional, cell-based
# Procedure, shortened: (§3)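 A549 and FaDu seeded 2 × 10^5 cells/well, given PDT (1 h conjugate, 1.25 J/cm2 red LED, 613–645 nm, 35 mW/cm2 at 635 nm peak), then 24 h incubation; lysed, equal protein by SDS–PAGE, PVDF transfer, antibody immunoblot for PARP cleavage, procaspase-3, Bcl-2, Bax.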
# FaDu [8] = assay: Cellular uptake in human FADU cells overexpressing alphaVbeta6 at 2 uM after 1 hr by confocal microscopy; assay type: ADME, cell-based; procedure, shortened: as §1
# A549 [9] = assay: Induction of apoptosis in alphaVbeta6-negative human A549 cells assessed as increase in apoptotic cell death incubated for 1 hr prior to 1.25 J/cm'2 light irradiation from red light emitting diode measured after 24 hrs by Annexin V-FITC/propidium iodide staining-based flow cytometry relative to control; assay type: functional
# Procedure, shortened: (§4)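 Cells seeded 5 × 10^5 per plate and given photodynamic treatment as in the viability assay: conjugate in serum-free medium, then red LED light (613–645 nm) at 1.25 J/cm2. Harvested 24 h later and washed in cold PBS. Stained 15 min at rt with saturating Annexin V-FITC and PI in HEPES binding buffer (10 mM HEPES, 140 mM NaCl, 2.5 mM CaCl2, pH 7.4). Read by flow cytometry against control.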
# A549 [10] = assay: Induction of apoptosis in alphaVbeta6-negative human A549 cells assessed as condensation and the fragmentation of nuclear structure at 1 uM incubated for 1 hr prior to 1.25 J/cm'2 light irradiation from red light emitting diode measured after 24 hrs by DAPI staining-based conventional fluorescence microscopy relative to control; assay type: functional, cell-based
# Procedure, shortened: (§5)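 A549 and FaDu seeded 5 × 10^5 cells/well, PDT (1 h conjugate, 1.25 J/cm2 red LED, 613–645 nm), 24 h; fixed in 4% paraformaldehyde, stained with 1 µg/mL DAPI 5 min dark at rt, washed ice-cold PBS, nuclear chromatin changes viewed by fluorescence microscopy (×400).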
# A549 [11] = assay: Induction of apoptosis in alphaVbeta6-negative human A549 cells assessed as cell rounding at 1 uM incubated for 1 hr prior to 1.25 J/cm'2 light irradiation from red light emitting diode measured after 24 hrs by DAPI staining-based conventional fluorescence microscopy relative to control; assay type: functional
# A549 [12] = assay: Cellular uptake in alphaVbeta6-negative human A549 cells at 2 uM after 1 hr by confocal microscopy; assay type: ADME, cell-based; conditions: a549, 1 h; procedure, shortened: as §1
# A549 [13] = assay: Induction of apoptosis in alphaVbeta6-negative human A549 cells assessed as PARP cleavage at 0.1 to 1 uM incubated for 1 hr prior to 1.25 J/cm'2 light irradiation from red light emitting diode measured after 24 hrs by Western blotting analysis relative to control; assay type: functional, cell-based; procedure, shortened: as §3
# FaDu [14] = assay: Induction of apoptosis in human FADU cells overexpressing alphaVbeta6 assessed as decrease in cell density at 1 uM incubated for 1 hr prior to 1.25 J/cm'2 light irradiation from red light emitting diode measured after 24 hrs by DAPI staining-based conventional fluorescence microscopy relative to control; assay type: functional
# A549 [15] = assay: Induction of apoptosis in alphaVbeta6-negative human A549 cells assessed as cellular shrinkage at 1 uM incubated for 1 hr prior to 1.25 J/cm'2 light irradiation from red light emitting diode measured after 24 hrs by DAPI staining-based conventional fluorescence microscopy relative to control; assay type: functional, cell-based
# A549 [16] = assay: Phototoxicity against alphaVbeta6-negative human A549 cells at 0.1 to 2 uM incubated for 2 hrs followed by 1.25 J/cm'2 light irradiation from red light emitting diode for 24 hrs by MTT assay; assay type: functional, cell-based; procedure, shortened: as §2
# FaDu [17] = assay: Induction of apoptosis in human FADU cells overexpressing alphaVbeta6 assessed as increase in apoptotic cell death incubated for 1 hr prior to 1.25 J/cm'2 light irradiation from red light emitting diode measured after 24 hrs by Annexin V-FITC/propidium iodide staining-based flow cytometry relative to control; assay type: functional; procedure, shortened: as §4
# FaDu [18] = assay: Induction of apoptosis in human FADU cells overexpressing alphaVbeta6 assessed as cell rounding at 1 uM incubated for 1 hr prior to 1.25 J/cm'2 light irradiation from red light emitting diode measured after 24 hrs by DAPI staining-based conventional fluorescence microscopy relative to control; assay type: functional
# FaDu [19] = assay: Induction of apoptosis in human FADU cells overexpressing alphaVbeta6 assessed as condensation and the fragmentation of nuclear structure at 1 uM incubated for 1 hr prior to 1.25 J/cm'2 light irradiation from red light emitting diode measured after 24 hrs by DAPI staining-based conventional fluorescence microscopy relative to control; assay type: functional, cell-based; procedure, shortened: as §5
# FaDu [20] = assay: Induction of apoptosis in human FADU cells overexpressing alphaVbeta6 assessed as PARP cleavage at 0.1 to 1 uM incubated for 1 hr prior to 1.25 J/cm'2 light irradiation from red light emitting diode measured after 24 hrs by Western blotting analysis relative to control; assay type: functional, cell-based; procedure, shortened: as §3
# FaDu [21] = assay: Induction of apoptosis in human FADU cells overexpressing alphaVbeta6 assessed as reduction in Bcl-2 expression at 0.1 to 1 uM incubated for 1 hr prior to 1.25 J/cm'2 light irradiation from red light emitting diode measured after 24 hrs by Western blotting analysis relative to control; assay type: functional, cell-based; procedure, shortened: as §3
# FaDu [22] = assay: Phototoxicity against human FADU cells overexpressing alphaVbeta6 at 0.1 to 2 uM incubated for 2 hrs followed by 1.25 J/cm'2 light irradiation from red light emitting diode for 24 hrs by MTT assay; assay type: functional, cell-based; procedure, shortened: as §2
# MCF7 [23] = assay: Phototoxicity against human MCF7 cells overexpressing LHRH receptor at 0.1 to 2 uM incubated for 2 hrs followed by 1.25 J/cm'2 light irradiation from red light emitting diode for 24 hrs by MTT assay; assay type: functional, cell-based; procedure, shortened: as §2
# SK-OV-3 = assay: Phototoxicity against LHRH receptor-negative human SKOV3 cells at 0.1 to 2 uM incubated for 2 hrs followed by 1.25 J/cm'2 light irradiation from red light emitting diode for 24 hrs by MTT assay; assay type: functional, cell-based; procedure, shortened: as §2
# [24] = Cellular uptake in LHRH receptor-negative human SKOV3 cells at 2 uM after 1.5 hr by confocal microscopy; conditions: sk-ov-3, 1.5 h
# MCF7 [25] = assay: Cellular uptake in human MCF7 cells overexpressing LHRH receptor at 2 uM after 1.5 hrs by confocal microscopy; assay type: ADME, cell-based; conditions: mcf7, 1.5 h; procedure, shortened: as §1
# A549 [26] = assay: Cellular uptake in folate receptor-negative human A549 cells at 2 uM after 1 hr by confocal microscopy; assay type: ADME, cell-based; conditions: a549, 0.5 h, in the assay text read “after 0.5 hr” for “after 1 hr”; procedure, shortened: as §1
# KB = assay: Phototoxicity against human KB cells overexpressing folate receptor at 0.1 to 2 uM incubated for 2 hrs followed by 1.25 J/cm'2 light irradiation from red light emitting diode for 24 hrs by MTT assay; assay type: functional, cell-based; procedure, shortened: as §2
# A549 [27] = assay: Phototoxicity against folate receptor-negative human A549 cells at 0.1 to 2 uM incubated for 2 hrs followed by 1.25 J/cm'2 light irradiation from red light emitting diode for 24 hrs by MTT assay; assay type: functional, cell-based; procedure, shortened: as §2
# [28] = Cellular uptake in human KB cells overexpressing folate receptor at 2 uM after 1 hr by confocal microscopy; assay type: ADME, cell-based; conditions: 0.5 h, in the assay text read “after 0.5 hr” for “after 1 hr”; procedure, shortened: as §1
compound,measurement,setting,value
C=Cc1c(C)c2cc3nc(c4c5[nH]c(cc6nc(cc1[nH]2)C(C)=C6CC)c(C)c5C(=O)[C@@H]4C(=O)OC)[C@@H](CCC(=O)NCCCC(=O)NCCCC[C@H]1NC(=O)[C@@H](Cc2ccccc2)NC(=O)[C@H](CC(=O)O)NC(=O)CNC(=O)[C@H](CCCNC(=N)N)NC1=O)[C@@H]3C,Drug uptake,A549 [1],Not Active
same,Activity,A549 [2],inactive
same,Drug uptake,[3],Active
same,Activity,U-87MG ATCC,Active
"[H][C@]12CSSC[C@]([H])(NC1=O)C(=O)N[C@@H](CCCNC(=N)N)C(=O)NCC(=O)N[C@@H](CC(=O)NCCCNC(=O)CC[C@@H]1c3nc(cc4[nH]c(cc5nc(cc6[nH]c7c(c6C)C(=O)[C@H](C(=O)OC)c37)C(CC)=C5C)c(C=C)c4C)[C@H]1C)C(=O)N[C@@H](CC(C)C)C(=O)N[C@@H](C)C(=O)N[C@@H](CO)C(=O)N[C@@H](CC(C)C)C(=O)N2 (HELM PEPTIDE1{R.G.D.L.A.S.L.C.C}|CHEM1{[C=Cc1c(C)c2cc3nc(c4c5[nH]c(cc6nc(cc1[nH]2)C(C)=C6CC)c(C)c5C(=O)[C@@H]4C(=O)OC)[C@@H](CCC(=O)NCCCN[*:1])[C@@H]3C]}$PEPTIDE1,CHEM1,3:R3-1:R1|PEPTIDE1,PEPTIDE1,8:R3-9:R3|PEPTIDE1,PEPTIDE1,1:R1-9:R2$$$V2.0)",Activity,A549 [4],inactive
same,Activity,FaDu [5],Active
same,Activity,FaDu [6],Active
same,Activity,FaDu [7],Active
same,Drug uptake,FaDu [8],Active
same,Activity,A549 [9],19.8%
same,Activity,A549 [10],inactive
same,Activity,A549 [11],inactive
same,Drug uptake,A549 [12],Not Active
same,Activity,A549 [13],inactive
same,Activity,FaDu [14],Active
same,Activity,A549 [15],inactive
same,Activity,A549 [16],inactive
same,Activity,FaDu [17],Dose-dependent effect
same,Activity,FaDu [17]; record 2,31.4%
same,Activity,FaDu [18],Active
same,Activity,FaDu [19],Active
same,Activity,FaDu [20],Active
same,Activity,FaDu [21],Active
same,Activity,FaDu [22],Active
C=Cc1c(C)c2cc3nc(c4c5[nH]c(cc6nc(cc1[nH]2)C(C)=C6CC)c(C)c5C(=O)[C@@H]4C(=O)OC)[C@@H](CCC(=O)NCCCC(=O)OC[C@H](NC(=O)[C@@H](Cc1c[nH]c2ccccc12)NC(=O)[C@H](Cc1cnc[nH]1)NC(=O)[C@@H]1CCC(=O)N1)C(=O)N[C@@H](Cc1ccc(O)cc1)C(=O)N[C@H](CC(C)C)C(=O)N[C@@H](CC(C)C)C(=O)N[C@@H](CCCNC(=N)N)C(=O)N1CCC[C@H]1C(=O)NCC)[C@@H]3C,Activity,MCF7 [23],Active
same,Activity,SK-OV-3,inactive
C=Cc1c(C)c2cc3nc(c4c5[nH]c(cc6nc(cc1[nH]2)C(C)=C6CC)c(C)c5C(=O)[C@@H]4C(=O)OC)[C@@H](CCC(=O)NCCCC(=O)OC[C@H](NC(=O)[C@H](Cc1c[nH]c2ccccc12)NC(=O)[C@H](Cc1cnc[nH]1)NC(=O)[C@@H]1CCC(=O)N1)C(=O)N[C@@H](Cc1ccc(O)cc1)C(=O)N[C@H](CC(C)C)C(=O)N[C@@H](CC(C)C)C(=O)N[C@@H](CCCNC(=N)N)C(=O)N1CCC[C@H]1C(=O)NCC)[C@@H]3C,Drug uptake,[24],Not Active
same,Drug uptake,MCF7 [25],Active
C=Cc1c(C)c2cc3nc(c4c5[nH]c(cc6nc(cc1[nH]2)C(C)=C6CC)c(C)c5C(=O)[C@@H]4C(=O)OC)[C@@H](CCC(=O)NCCOCCOCCNC(=O)CCC(NC(=O)c1ccc(NCc2cnc4nc(N)[nH]c(=O)c4n2)cc1)C(=O)O)[C@@H]3C (some centres not stated),Drug uptake,A549 [26],Not Active
same,Activity,KB,Active
same,Activity,A549 [27],inactive
same,Drug uptake,[28],Active
